Source: article PMC10395004 (European journal of pharmaceutical sciences : official …, 2022)
Counter-ions that a name gives are not always drawn. Like-named read-outs stand apart in the source and are kept apart here. One block for each compound: values may come before it.

Assays:
[1] = type: in vivo, mice
Cyp2d = type: in vivo, mice; conditions: male, mouse, plasma, po, 12 mg/kg
How it was run: (§1)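 16 h later they received DLX 12 mg/kg p.o. in 0.5% methyl cellulose. Tail-vein blood (heparin) was taken at 0–24 h (9 points) and spun to plasma. Plasma was methanol-precipitated with IS and run by LC-MS against a DLX standard curve. Parameters came from noncompartmental analysis; ratios were taken between group means.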

[2] = type: in vivo, mice; conditions: for CL/F / Vd/F / AUC(0-t) / MRT last / MRT inf / half-life / Cmax / Tmax / increase of metabolite AUC by propranolol: DLX 12 mg/kg p.o.; for CL/F / Vd/F / AUC(0-inf) / AUC(0-t) / MRT last / MRT inf / half-life / Cmax / Tmax / increase of metabolite AUC by propranolol: plasma; for AUC(0-inf) / AUC(0-t) / MRT last / MRT inf / half-life / Cmax / Tmax: male, mouse, po, 12 mg/kg; for AUC(0-t): AUC0-t; for MRT last: MRT0-t; for MRT inf: MRT0-∞; for increase of metabolite AUC by propranolol: peak area
How it was run: as §1

[3] = KO + control compared with WT + control, not statistically significant
[4] = KO + inhibitor compared to KO + control
[5] = WT + inhibitor compared to WT + control
[6] = Cyp1a2-KO mice, Cyp2d+I (propranolol 30 mg/kg 16 h before)
[7] = Cyp1a2-KO mice, control (vehicle)
[8] = WT mice, Cyp2d+I (propranolol 30 mg/kg 16 h before)
[9] = Cyp1a2-KO, Cyp1a2-KO mice, Cyp2d+I (propranolol 30 mg/kg 16 h before)
[10] = Cyp1a2-KO, Cyp1a2-KO mice, control (vehicle)

decrease of DLX level in liver [1, 3]: 48%
decrease of DLX level in lung [1, 3]: 31%
increase of DLX level in kidney [1, 3]: 62%
increase of DLX levels in brain and testis [1, 3]: around 25%
increase of DLX level in liver [1, 4]: 3 folds
increase of DLX levels in other tissues (than liver) [1, 4]: around 1.5 folds
elevation of DLX level in liver by Cyp2d inhibitor ([1]; KO mice (discussion)): 4.0 folds
increase of DLX level in kidney by Cyp2d inhibitor ([1]; KO mice (discussion)): 3.9 folds
increase of DLX level in kidney [1, 5]: Three-fold
increase of DLX levels in epididymis, testis and brain [1, 5]: 1–2 folds
increase of DLX levels in liver and spleen [1, 5]: around 90%
elevation of DLX level in liver by Cyp2d inhibitor ([1]; WT mice (discussion)): 1.9 folds
increase of DLX level in kidney by Cyp2d inhibitor ([1]; WT mice (discussion)): 2.5 folds
AUC(0-inf) (Cyp2d; Cyp1a2-KO): 4.27 ± 0.57 µM·h
AUC(0-inf) (Cyp2d): 8.5 ± 2.45 µM·h
AUC0-t ratio Cyp2d+I/Control ([2]; Cyp1a2-KO mice): 2.29
AUC0-∞ ratio Cyp2d+I/Control ([2]; Cyp1a2-KO mice): 2.26
CL/F ratio Cyp2d+I/Control ([2]; Cyp1a2-KO mice): 0.40
Cmax ratio Cyp2d+I/Control ([2]; Cyp1a2-KO mice): 3.95
MRT0-t ratio Cyp2d+I/Control ([2]; Cyp1a2-KO mice): 0.80
MRT0-∞ ratio Cyp2d+I/Control ([2]; Cyp1a2-KO mice): 0.76
T1/2 ratio Cyp2d+I/Control ([2]; Cyp1a2-KO mice): 0.83
Tmax ratio Cyp2d+I/Control ([2]; Cyp1a2-KO mice): 0.40
Vd/F ratio Cyp2d+I/Control ([2]; Cyp1a2-KO mice): 0.30
CL/F [2, 6]: 2.94 ± 0.34 mg/(hr*μmol/L)/kg
Vd/F [2, 6]: 15.44 ± 1.71 mg/(μmol/L)/kg
CL/F [2, 7]: 7.32 ± 1.60 mg/(hr*μmol/L)/kg
Vd/F [2, 7]: 51.03 ± 18.18 mg/(μmol/L)/kg
increase of AUC0-t by propranolol ([2]; KO + inhibitor vs KO + control): 129%
increase of Cmax by propranolol ([2]; KO + inhibitor vs KO + control): 295%
AUC0-t KO control/WT control ratio ([2]; KO control vs WT control): 0.89
AUC0-∞ KO control/WT control ratio ([2]; KO control vs WT control): 0.89
CL/F KO control/WT control ratio ([2]; KO control vs WT control): 1.18
Cmax KO control/WT control ratio ([2]; KO control vs WT control): 0.56
MRT0-t KO control/WT control ratio ([2]; KO control vs WT control): 1.14
MRT0-∞ KO control/WT control ratio ([2]; KO control vs WT control): 1.16
T1/2 KO control/WT control ratio ([2]; KO control vs WT control): 1.04
Tmax KO control/WT control ratio ([2]; KO control vs WT control): 1.81
Vd/F KO control/WT control ratio ([2]; KO control vs WT control): 1.28
increase of AUC0-t by propranolol ([2]; WT + inhibitor vs WT + control): 304%
increase of Cmax by propranolol ([2]; WT + inhibitor vs WT + control): 177%
AUC0-t ratio Cyp2d+I/Control ([2]; WT mice): 4.04
AUC0-∞ ratio Cyp2d+I/Control ([2]; WT mice): 4.01
CL/F ratio Cyp2d+I/Control ([2]; WT mice): 0.30
Cmax ratio Cyp2d+I/Control ([2]; WT mice): 2.78
MRT0-t ratio Cyp2d+I/Control ([2]; WT mice): 1.10
MRT0-∞ ratio Cyp2d+I/Control ([2]; WT mice): 1.04
T1/2 ratio Cyp2d+I/Control ([2]; WT mice): 0.76
Tmax ratio Cyp2d+I/Control ([2]; WT mice): 0.91
Vd/F ratio Cyp2d+I/Control ([2]; WT mice): 0.26
increase of AUC of DLX by propranolol ([2]; WT mice): 3 folds
CL/F [2, 8]: 1.88 ± 0.60 mg/(hr*μmol/L)/kg
Vd/F [2, 8]: 10.27 ± 5.02 mg/(μmol/L)/kg
CL/F ([2]; WT mice, control (vehicle)): 6.19 ± 0.97 mg/(hr*μmol/L)/kg
Vd/F ([2]; WT mice, control (vehicle)): 39.87 ± 9.28 mg/(μmol/L)/kg
AUC(0-inf) ([2]; Cyp1a2-KO): 1.89 ± 0.39 µM·h
AUC(0-t) [2, 9]: 4.23 ± 0.56 µM·h
AUC(0-t) [2, 10]: 1.85 ± 0.39 µM·h
MRT last [2, 9]: 4.61 ± 0.29 h
MRT last [2, 10]: 5.73 ± 0.22 h
MRT inf [2, 9]: 4.83 ± 0.27 h
MRT inf [2, 10]: 6.39 ± 0.26 h
half-life ([2]; Cyp1a2-KO, T1/2, Cyp1a2-KO mice, Cyp2d+I (propranolol 30 mg/kg 16 h before)): 3.66 ± 0.24 h
half-life ([2]; Cyp1a2-KO, T1/2, Cyp1a2-KO mice, control (vehicle)): 4.43 ± 0.64 h
AUC(0-inf) [2]: 2.12 ± 0.4 µM·h
AUC(0-t) [2, 8]: 8.45 ± 2.46 µM·h
AUC(0-t) ([2]; WT mice, control (vehicle)): 2.09 ± 0.41 µM·h
Cmax [2, 6]: 790 ± 210 nM
Cmax [2, 7]: 200 ± 20 nM
Cmax [2, 8]: 1000 ± 210 nM
Cmax ([2]; WT mice, control (vehicle)): 360 ± 50 nM
MRT last [2, 8]: 5.51 ± 0.16 h
MRT last ([2]; WT mice, control (vehicle)): 5.02 ± 0.18 h
MRT inf [2, 8]: 5.75 ± 0.21 h
MRT inf ([2]; WT mice, control (vehicle)): 5.52 ± 0.34 h
half-life ([2]; T1/2, WT mice, Cyp2d+I (propranolol 30 mg/kg 16 h before)): 3.32 ± 0.52 h
half-life ([2]; T1/2, WT mice, control (vehicle)): 4.28 ± 0.41 h
Tmax [2, 6]: 1 ± 0.35 h
Tmax [2, 7]: 2.5 ± 0.5 h
Tmax [2, 8]: 1.25 ± 0.25 h
Tmax ([2]; WT mice, control (vehicle)): 1.38 ± 0.38 h
Structure (SMILES): CNCC[C@H](Oc1cccc2ccccc12)c1cccs1 [DLX, (3S)-N-methyl-3-(1-naphthyloxy)-3-(2-thienyl)propan-1-amine]

increase of metabolite abundance in kidney by Cyp2d inhibitor ([1]; WT + inhibitor vs WT + control, or KO + inhibitor vs KO + control): over 65%
increase of metabolite AUC by propranolol ([2]; KO mice): 73%
increase of metabolite AUC by propranolol ([2]; WT mice): 103%
Structure (SMILES): O=S(=O)(O)Oc1cccc2ccccc12 [M28, 1-naphthol sulfate]
